Assay outcomes (PubChem BioAssay)
T cruzi inh: blocks replication of Trypanosoma cruzi; inhibition, % (no concentration beside the values); 300,000 tested, 1.4% active; AID 1885; T. cruzi beta-gal in NIH3T3, luminescence, 90 h;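 active = mean inhibition across valid replicates above about 55%, limit read from the data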;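 note: signal also drops with host cell toxicity which is not excluded here; 0% = plate median of DMSO wells and 100% = zero luminescence signal; higher percent means less beta-gal luminescence so fewer parasites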
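System: NIH/3T3 fibroblasts plus reporter T. cruzi. Medium: DMEM plus 2% FBS. Probe or stimulus: 5000 reporter trypomastigotes per well. Compound: single 50 nL compound addition per well in DMSO. Incubation: co-culture of at least 90 h after 3 h attachment. Detection: GalScreen β-gal luminescence, detergent lysis, 60 min. Evaluation: parasite load inhibition, %.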
Efflux pump mplx: inhibitors of Candida antifungal efflux pumps expressed in yeast; S. cerevisiae Candida pump triplex, Nile Red efflux; inhibition, % at 10 µM; AID 485275; 330,000 tested, 0.44% active;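 active = plate passing quality check with inhibition over a set limit, or well fluorescence over plate mean plus 4 SD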;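 note: Nile Red retained in pooled yeast measured as flow cytometry median fluorescence; 0% = buffer negative control and 100% = Enniatin B positive control; higher means more Nile Red kept so more efflux inhibition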
Beta cell apopt: beta cell apoptosis inhibition | INS-1E cytokine-induced death, ATP luminescence, 48 h; percent of positive-control rescue, neutral wells zero | protection from apoptosis, % (test concentration not listed) | 300,000 tested, 0.8% active | AID 435005;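 active = Every replicate reaches about 75%, or at least half do and their mean reaches it too, limit read from the data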;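 note: 0% = cytokine-treated negative control wells and 100% = positive control rescue; higher means more ATP so stronger rescue from cytokine killing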
WT yeast gro inh: growth inhibition of WT yeast, mitochondrial fusion screen. mitochondrial fusion phenotypic screen, WT strain. inhibition, % at 10 µM. 190,000 tested, 2.1% active. AID 1362; in the data active = inhibition above about 58%; tested in S. cerevisiae
CSC inhib: cancer stem cell inhibition; cancer stem cell-like cells viability, luminescence; inhibition, % at 7.5 µM; 300,000 tested, 1.1% active; AID 2717; in the data active = inhibition above about 75%; tested in HMLE shEcad cells
Mot1-301 SUMO: blocks SUMOylation pathway, rescuing yeast Mot1-301 growth | S. cerevisiae Mot1-301 growth rescue, ATP luminescence, 38.5C; percent above DMSO median, 100 means doubled | growth rescue, % at 18.8 µM | 320,000 tested, 1% active | AID 2716;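 active = every valid replicate shows activation above 250% relative to neutral control wells; inactive = the rest, any valid replicate at or below 250%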;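 note: OY570 slx delta 5 strain wells were the positive control but not used for scaling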
* = called active by the depositor. Compounds with a hit are over-represented: about 4.8% of the library has one in this group of screens.

For O=C1c2ccc([N+](=O)[O-])cc2C(=O)N1c1ccc(Cl)cn1 the results were T cruzi inh 0, Efflux pump mplx 0, Beta cell apopt -5, WT yeast gro inh -2, CSC inhib -13 and Mot1-301 SUMO 2.
CC(C)C1Oc2ccccc2N(CC(=O)N(Cc2ccncc2)Cc2ccco2)C1=O (configuration not stated) was read as T cruzi inh 26, Efflux pump mplx 0, Beta cell apopt 0, WT yeast gro inh 0, CSC inhib -8 and Mot1-301 SUMO -13.
For O=C(O)/C=C/c1cn(Cc2ccccc2)nc1-c1ccccc1 the results were T cruzi inh -7, Efflux pump mplx 1, Beta cell apopt 2, WT yeast gro inh -8, CSC inhib 10 and Mot1-301 SUMO -7.
Screening CCC1CCCCN1S(=O)(=O)c1ccc(S(=O)(=O)N(Cc2ccccn2)CC2CCCO2)cc1 (configuration not stated) returned T cruzi inh 10, Efflux pump mplx 0, Beta cell apopt 72, WT yeast gro inh 20, CSC inhib 79* and Mot1-301 SUMO 6.
`O=C(Nc1ccc(-c2csc(Nc3cccc(C(F)(F)F)c3)n2)cc1)c1cc([N+](=O)[O-])cc(C(F)(F)F)c1` gave T cruzi inh -13, Efflux pump mplx 0, Beta cell apopt 111*, CSC inhib 88* and Mot1-301 SUMO 8.
`CCOC(=O)C1CCN(Cc2ccc(O)c3ncccc23)CC1` gave T cruzi inh 55*, Efflux pump mplx 0, Beta cell apopt 85*, WT yeast gro inh -8, CSC inhib 41 and Mot1-301 SUMO 391.
`CC(C)=CCC/C(C)=C/Cc1c(O)ccc(C(=O)/C=C/c2ccc(O)cc2)c1O` gave T cruzi inh -3, Beta cell apopt -1, WT yeast gro inh 95*, CSC inhib 121* and Mot1-301 SUMO 17.
Screening O=[N+]([O-])c1ccccc1S(=O)(=O)N1CCSCC1 returned Efflux pump mplx 0, Beta cell apopt -11, CSC inhib -21 and Mot1-301 SUMO -7.
For CCN(C(=O)c1cnc(N2CCN(c3ncccn3)CC2)c2ccccc12)c1cccc(Cl)c1 the results were T cruzi inh 1, Efflux pump mplx 0, Beta cell apopt 8, WT yeast gro inh 63*, CSC inhib 14 and Mot1-301 SUMO -8.
`O=C(Nc1ccc(Cl)c(Cl)c1)Nc1ccon1` gave T cruzi inh 28, Efflux pump mplx 6.5*, Beta cell apopt 11, CSC inhib 47 and Mot1-301 SUMO 4.
For Cc1nc(SCC(=O)NCC2CCCO2)c2c3c(sc2n1)CCCC3 (configuration not stated) the results were T cruzi inh 3, Efflux pump mplx 0, Beta cell apopt 3, CSC inhib 0 and Mot1-301 SUMO 9.
For Cc1ccccc1OC(C)C(=O)Nc1cccnc1 (configuration not stated) the results were T cruzi inh -10, Efflux pump mplx -1, Beta cell apopt 6, CSC inhib -5 and Mot1-301 SUMO -12.
Screening C=C1c2ccccc2O[C@H](C(=O)OCC)[C@@H]1C1CCCCC1 returned Efflux pump mplx 0.
Screening Cc1c(/C(O)=C2/C(=O)C(=O)N(CCN3CCOCC3)C2c2cccnc2)cnn1-c1ccccc1 (configuration not stated) returned T cruzi inh 16, Efflux pump mplx 0, Beta cell apopt -2, WT yeast gro inh 29, CSC inhib -6 and Mot1-301 SUMO 447*.
Screening CCNC(=O)CN1C(=O)NC(Cc2ccccc2)(Cc2ccccc2)C1=O returned T cruzi inh 19, Efflux pump mplx 0, Beta cell apopt -4, WT yeast gro inh 2, CSC inhib -5 and Mot1-301 SUMO -21.
`O=c1[nH]ncc(N2CCN(C(c3ccccc3)c3ccccc3)CC2)c1Cl` gave T cruzi inh 32, Efflux pump mplx -1, Beta cell apopt -3, WT yeast gro inh 69*, CSC inhib 2 and Mot1-301 SUMO -31.
For COc1ccc(OC)c(-c2nn(-c3ccccc3)cc2C(=O)NCC(c2cccs2)N2CCOCC2)c1 (configuration not stated) the results were T cruzi inh 29, Efflux pump mplx 0, Beta cell apopt 5, CSC inhib -12 and Mot1-301 SUMO 15.
Screening Cc1onc(-c2ccc(Cl)cc2)c1-c1ccnc(SCC(=O)Nc2cc(Cl)cc(Cl)c2)n1 returned T cruzi inh 59*, Efflux pump mplx 0, Beta cell apopt -5, CSC inhib 16 and Mot1-301 SUMO 2.
`C(=N\n1cnnc1)/c1cccc(Oc2ccccc2)c1` gave T cruzi inh 18, Efflux pump mplx 0, Beta cell apopt -2, WT yeast gro inh 46, CSC inhib 5 and Mot1-301 SUMO inactive.
`CC(C)(C)c1ccc(OCc2ccc(C(=O)N/N=C/c3ccc(O)c(O)c3)cc2)cc1` gave T cruzi inh 47, Efflux pump mplx 0, Beta cell apopt 95*, WT yeast gro inh -5, CSC inhib 89* and Mot1-301 SUMO -29.
Screening COc1ccccc1N1CCN(Cc2ccc(O)c3ncccc23)CC1 returned T cruzi inh 46, Efflux pump mplx 0, Beta cell apopt 139*, WT yeast gro inh 14 and Mot1-301 SUMO 1.
CCOc1ccc2c(c1)OC(c1ccc(C)cc1)(C(F)(F)F)NC2=O (configuration not stated) was read as T cruzi inh 51, Efflux pump mplx 0, Beta cell apopt 17, WT yeast gro inh 60*, CSC inhib 58 and Mot1-301 SUMO -20.
`O=C(/C=C/c1ccccc1)NCC(=O)N/N=C/c1cccs1` gave T cruzi inh 19, Efflux pump mplx 0, Beta cell apopt 4, CSC inhib 1 and Mot1-301 SUMO -9.
Screening COc1ccc(CC(=O)NC(C)c2nnc(SCC(=O)Nc3cc(C)ccc3OC)n2C)cc1 (configuration not stated) returned T cruzi inh 0, Efflux pump mplx 0, Beta cell apopt -2, WT yeast gro inh 4, CSC inhib 2 and Mot1-301 SUMO 190.
`CN1CCN(NC(=O)c2ccc(Cl)s2)CC1` gave T cruzi inh 22, Efflux pump mplx 0, WT yeast gro inh 8 and Mot1-301 SUMO 27.
For COc1ccc(Cc2nn[nH]n2)cc1 the results were T cruzi inh -7, Efflux pump mplx 0, Beta cell apopt 0, WT yeast gro inh 91*, CSC inhib 6 and Mot1-301 SUMO 50.
O=C1c2ccccc2C(=O)N1c1cc([N+](=O)[O-])ccn1 was read as T cruzi inh -7, Efflux pump mplx 0, Beta cell apopt 3, CSC inhib -13 and Mot1-301 SUMO -11.
`O=[N+]([O-])c1ccc(CN2CCN(Cc3c[nH]c4ccccc34)CC2)cc1` gave T cruzi inh 56*, Efflux pump mplx 0, Beta cell apopt 3, WT yeast gro inh 4, CSC inhib -16 and Mot1-301 SUMO 13.
`Cc1ccc(C(=O)NNc2cc(N3CCCC3)nc(N3CCCC3)n2)cc1` gave T cruzi inh 81*, Efflux pump mplx 0, Beta cell apopt 9, WT yeast gro inh 21 and CSC inhib 7.
Cc1nn(-c2nc3ccccc3[nH]2)c(=O)c2ccccc12 was read as T cruzi inh -7, Efflux pump mplx 0, Beta cell apopt 86*, WT yeast gro inh 91*, CSC inhib 97* and Mot1-301 SUMO -63.
